Source: ChEMBL document CHEMBL1629690, “Development of hexadecyloxypropyl tenofovir (CMX157) for treatment of infection caused by wild-type and nucleoside/nucleotide-resistant HIV” (Antimicrob Agents Chemother, 2010)

Test system: Human immunodeficiency virus 1
Experiment: Antiviral activity against HIV1 isolate 201 harboring reverse transcriptase M41L/L210W/T215Y mutant gene by phenosense assay relative to wild type
Format: functional
Conditions: not given
Summary of the method: (§1)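 PhenoSense HIV recombinant virus assay: patient-derived HIV-1 with major NRTI resistance mutations tested against increasing drug concentrations to give inhibition curves. EC50 is the concentration giving 50% inhibition. Fold change is the test recombinant EC50 divided by the EC50 of a drug-sensitive wild-type reference virus. Panel of 30 NRTI-resistant isolates plus two wild-type viruses.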

| Compound | fold change (FC) |
| --- | --- |
| C[C@H](Cn1cnc2c(N)ncnc21)OCP(=O)(O)O [TENOFOVIR ANHYDROUS] | 3 |

Test system: Human immunodeficiency virus 1
Experiment: Antiviral activity against HIV1 isolate 206 harboring reverse transcriptase D67N/K70R mutant gene by phenosense assay relative to wild type
Format: functional
Conditions: not given
Summary of the method: as §1

| Compound | fold change (FC) |
| --- | --- |
| C[C@H](Cn1cnc2c(N)ncnc21)OCP(=O)(O)O [TENOFOVIR ANHYDROUS] | 2.6 |

Test system: Human immunodeficiency virus 1
Experiment: Antiviral activity against HIV1 isolate 069 harboring reverse transcriptase D67E/T69SSG/V75M/M184V/L210W/T215Y mutant gene by phenosense assay relative to wild type
Format: functional
Conditions: not given
Summary of the method: (§2)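 Recombinant-virus PhenoSense HIV assay run on a panel of 30 NRTI-resistant HIV-1 mutants and two wild-type viruses. Each virus is tested across increasing drug concentrations to give an inhibition curve and EC50. Fold change is the test recombinant EC50 divided by the EC50 of the drug-sensitive wild-type reference virus.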

| Compound | fold change (FC) |
| --- | --- |
| C[C@H](Cn1cnc2c(N)ncnc21)OCP(=O)(O)O [TENOFOVIR ANHYDROUS] | 4.7 |

Test system: Human immunodeficiency virus 1
Experiment: Antiviral activity against HIV1 isolate 200 harboring reverse transcriptase M41L/L210W/T215Y mutant gene by phenosense assay
Format: functional, organism-based
Conditions: Human immunodeficiency virus 1, isolate 200
Summary of the method: as §2

| Compound | EC50 [nM] |
| --- | --- |
| C[C@H](Cn1cnc2c(N)ncnc21)OCP(=O)(O)O [TENOFOVIR ANHYDROUS] | 2200 |

Test system: Human immunodeficiency virus 1
Experiment: Antiviral activity against HIV1 isolate 066 harboring reverse transcriptase 184V mutant gene by phenosense assay relative to wild type
Format: functional
Conditions: not given
Summary of the method: as §2

| Compound | fold change (FC) |
| --- | --- |
| C[C@H](Cn1cnc2c(N)ncnc21)OCP(=O)(O)O [TENOFOVIR ANHYDROUS] | 0.69 |

Test system: Human immunodeficiency virus 1
Experiment: Antiviral activity against HIV1 isolate 162 harboring reverse transcriptase A62V/V75I/F77L/Y115F/F116Y/Q151M/M184V mutant gene by phenosense assay relative to wild type
Format: functional
Conditions: not given
Summary of the method: as §2

| Compound | fold change (FC) |
| --- | --- |
| C[C@H](Cn1cnc2c(N)ncnc21)OCP(=O)(O)O [TENOFOVIR ANHYDROUS] | 1.4 |

Test system: Human immunodeficiency virus 1
Experiment: Antiviral activity against HIV1 isolate 180 harboring reverse transcriptase K65R mutant gene obtained as site-directed mutant of NL4-3 by phenosense assay
Format: functional, organism-based
Conditions: Human immunodeficiency virus 1, isolate 180
Summary of the method: as §2

| Compound | EC50 [nM] |
| --- | --- |
| C[C@H](Cn1cnc2c(N)ncnc21)OCP(=O)(O)O [TENOFOVIR ANHYDROUS] | 1600 |

Test system: Human immunodeficiency virus 1
Experiment: Antiviral activity against HIV1 isolate 063 harboring reverse transcriptase M41L/D67N/K70R/M184V/L210W/T215Y/K219E mutant gene by phenosense assay
Format: functional, organism-based
Conditions: Human immunodeficiency virus 1, isolate 063
Summary of the method: as §2

| Compound | EC50 [nM] |
| --- | --- |
| C[C@H](Cn1cnc2c(N)ncnc21)OCP(=O)(O)O [TENOFOVIR ANHYDROUS] | 1700 |

Test system: Human immunodeficiency virus 1
Experiment: Antiviral activity against HIV1 isolate 185 harboring reverse transcriptase T215Y mutant gene by phenosense assay relative to wild type
Format: functional
Conditions: not given
Summary of the method: as §2

| Compound | fold change (FC) |
| --- | --- |
| C[C@H](Cn1cnc2c(N)ncnc21)OCP(=O)(O)O [TENOFOVIR ANHYDROUS] | 2.4 |

Test system: Human immunodeficiency virus 1
Experiment: Antiviral activity against HIV1 isolate 194 harboring reverse transcriptase M41L/T215Y/M184V mutant gene by phenosense assay relative to wild type
Format: functional
Conditions: not given
Summary of the method: as §2

| Compound | fold change (FC) |
| --- | --- |
| C[C@H](Cn1cnc2c(N)ncnc21)OCP(=O)(O)O [TENOFOVIR ANHYDROUS] | 1.3 |

Test system: Human immunodeficiency virus 1
Experiment: Antiviral activity against HIV1 isolate 174 harboring reverse transcriptase M184V mutant gene obtained as site-directed mutant of NL4-3 by phenosense assay relative to wild type
Format: functional
Conditions: not given
Summary of the method: as §2

| Compound | fold change (FC) |
| --- | --- |
| C[C@H](Cn1cnc2c(N)ncnc21)OCP(=O)(O)O [TENOFOVIR ANHYDROUS] | 0.54 |

Test system: Human immunodeficiency virus 1
Experiment: Antiviral activity against HIV1 isolate 166 harboring reverse transcriptase L74V mutant gene obtained as site-directed mutant of NL4-3 by phenosense assay relative to wild type
Format: functional
Conditions: not given
Summary of the method: as §2

| Compound | fold change (FC) |
| --- | --- |
| C[C@H](Cn1cnc2c(N)ncnc21)OCP(=O)(O)O [TENOFOVIR ANHYDROUS] | 0.69 |

Test system: Human immunodeficiency virus 1
Experiment: Antiviral activity against HIV1 isolate 215 harboring reverse transcriptase D67N/K70E mutant gene by phenosense assay relative to wild type
Format: functional
Conditions: not given
Summary of the method: as §1

| Compound | fold change (FC) |
| --- | --- |
| C[C@H](Cn1cnc2c(N)ncnc21)OCP(=O)(O)O [TENOFOVIR ANHYDROUS] | 0.96 |

Test system: Human immunodeficiency virus 1
Experiment: Antiviral activity against HIV1 isolate 057 expressing wild type reverse transcriptase gene by phenosense assay
Format: functional, organism-based
Conditions: Human immunodeficiency virus 1, isolate 057
Summary of the method: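 In the PhenoSense recombinant virus assay, virus was tested against increasing drug concentrations. EC50 came from the inhibition curve and was compared with a drug-sensitive reference virus.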

| Compound | EC50 [nM] |
| --- | --- |
| C[C@H](Cn1cnc2c(N)ncnc21)OCP(=O)(O)O [TENOFOVIR ANHYDROUS] | 650 |

Test system: Human immunodeficiency virus 1
Experiment: Antiviral activity against HIV1 isolate 212 harboring reverse transcriptase L210W/T215Y mutant gene by phenosense assay relative to wild type
Format: functional
Conditions: not given
Summary of the method: as §1

| Compound | fold change (FC) |
| --- | --- |
| C[C@H](Cn1cnc2c(N)ncnc21)OCP(=O)(O)O [TENOFOVIR ANHYDROUS] | 1.3 |

Test system: Human immunodeficiency virus 1
Experiment: Antiviral activity against HIV1 isolate 204 harboring reverse transcriptase M41L/L210W/T215Y/M184V mutant gene by phenosense assay relative to wild type
Format: functional
Conditions: not given
Summary of the method: as §1

| Compound | fold change (FC) |
| --- | --- |
| C[C@H](Cn1cnc2c(N)ncnc21)OCP(=O)(O)O [TENOFOVIR ANHYDROUS] | 1 |

Test system: Human immunodeficiency virus 1
Experiment: Antiviral activity against HIV1 isolate 063 harboring reverse transcriptase M41L/D67N/K70R/M184V/L210W/T215Y/K219E mutant gene by phenosense assay relative to wild type
Format: functional
Conditions: not given
Summary of the method: as §2

| Compound | fold change (FC) |
| --- | --- |
| C[C@H](Cn1cnc2c(N)ncnc21)OCP(=O)(O)O [TENOFOVIR ANHYDROUS] | 2.2 |

Test system: Human immunodeficiency virus 1
Experiment: Antiviral activity against HIV1 isolate 211 harboring reverse transcriptase D67N/K70R/T215F/K219E/M184V mutant gene by phenosense assay
Format: functional, organism-based
Conditions: Human immunodeficiency virus 1, isolate 211
Summary of the method: as §1

| Compound | EC50 [nM] |
| --- | --- |
| C[C@H](Cn1cnc2c(N)ncnc21)OCP(=O)(O)O [TENOFOVIR ANHYDROUS] | 700 |
